# Laboratory results: the M2OR odorant receptor database
# Biological target: T1, UniProt Q8VH21
# T1 sequence (whole entry): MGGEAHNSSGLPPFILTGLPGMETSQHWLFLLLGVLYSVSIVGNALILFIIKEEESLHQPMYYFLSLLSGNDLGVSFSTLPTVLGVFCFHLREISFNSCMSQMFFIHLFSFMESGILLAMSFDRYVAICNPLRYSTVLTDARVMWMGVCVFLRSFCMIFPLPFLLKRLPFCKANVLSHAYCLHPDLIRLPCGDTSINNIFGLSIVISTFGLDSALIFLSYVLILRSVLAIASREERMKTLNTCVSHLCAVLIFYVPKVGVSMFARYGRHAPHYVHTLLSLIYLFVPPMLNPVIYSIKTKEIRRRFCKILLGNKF
# Conditions: stereoisomer not certain
# How it was run: (§1)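 Each receptor–molecule pair is labelled responsive or non-responsive (inactive) according to whether the original authors judged the measured signal statistically different from baseline. The data were taken from the main text and supplementary material of published papers and checked for typos and inconsistencies. Assay methods differed by source, with transient luciferase assays in mammalian cell lines being common.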
# 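Also: active if original authors judged signal statistically different from baseline.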
row,Structure (SMILES),odorant receptor agonist call
1,CCCCCCCCCCOC(C)=O,inactive
2,COC(OC)c1ccccc1,inactive
3,C=C(C)C1CCC2(C)OC2C1 (configuration not stated),inactive
4,CCCCCOC(=O)CCC,inactive
5,CCc1ccc(O)cc1,inactive
6,Cc1c(C)c(C)c(C=O)c(C)c1C,inactive
7,CCCCCC(C)O (configuration not stated),inactive
8,c1ccc2ncccc2c1,inactive
9,CCSCC,inactive
10,CC(C)CCN,inactive
11,CC1(C)CC(=O)CC(=O)C1,inactive
12,CC(=O)OC1(C)CCC23CC1C(C)(C)C2CCC3C (configuration not stated),inactive
13,CC(C)=C1CCC(C)CC1=O (configuration not stated),inactive
14,COc1nccnc1C(C)C,inactive
15,CNc1ccccc1C(=O)OC,inactive
16,CSSCc1ccco1,inactive
17,Cc1ccc(OC(=O)C(C)C)cc1,inactive
18,O=C(O)CCCCCCCCC(=O)O,inactive
19,COc1cnccn1,inactive
20,COc1ccccc1,inactive
21,OCCCCCCCCCO,inactive
22,C=C(C)C1CC=C(C)CC1 (configuration not stated),inactive
23,COc1nccnc1C,inactive
24,CC(CC=O)CCCC(C)(C)O (configuration not stated),inactive

# Biological target: T2, UniProt Q920P1
# T2 sequence (whole entry): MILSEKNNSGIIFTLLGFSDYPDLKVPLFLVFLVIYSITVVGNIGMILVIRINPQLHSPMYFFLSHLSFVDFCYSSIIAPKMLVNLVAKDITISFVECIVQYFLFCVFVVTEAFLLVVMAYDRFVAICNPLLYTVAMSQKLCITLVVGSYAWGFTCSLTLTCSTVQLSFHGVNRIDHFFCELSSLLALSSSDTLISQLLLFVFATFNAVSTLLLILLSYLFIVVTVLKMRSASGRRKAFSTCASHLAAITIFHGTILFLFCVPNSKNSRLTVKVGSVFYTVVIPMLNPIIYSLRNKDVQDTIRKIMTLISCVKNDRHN
# Conditions: stereoisomer not certain
# How it was run: as §1
row,Structure (SMILES),odorant receptor agonist call
1,COc1cc(C=O)cc(OC)c1O,inactive
2,CCc1ccc(O)c(OC)c1,inactive
3,C=CCc1ccc(OCC)c(OC)c1,inactive
4,CC(C=O)Cc1ccc(C(C)(C)C)cc1 (configuration not stated),inactive

# Biological target: T3, UniProt Q924H8
# T3 sequence (whole entry): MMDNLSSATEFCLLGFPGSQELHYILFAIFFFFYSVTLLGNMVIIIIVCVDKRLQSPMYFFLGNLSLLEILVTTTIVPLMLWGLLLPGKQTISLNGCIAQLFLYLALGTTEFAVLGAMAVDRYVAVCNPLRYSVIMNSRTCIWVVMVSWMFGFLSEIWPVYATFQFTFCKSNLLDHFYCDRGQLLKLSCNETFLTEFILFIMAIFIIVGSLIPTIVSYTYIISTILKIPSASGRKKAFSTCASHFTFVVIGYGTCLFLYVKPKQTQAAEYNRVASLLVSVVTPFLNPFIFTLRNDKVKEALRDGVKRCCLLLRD
# Conditions: stereoisomer not certain
# How it was run: as §1
row,Structure (SMILES),odorant receptor agonist call
1,CCCCCCCCCCOC(C)=O,inactive
2,COC(OC)c1ccccc1,inactive
3,C=C(C)C1CCC2(C)OC2C1 (configuration not stated),inactive
4,CCCCCOC(=O)CCC,inactive
5,CCc1ccc(O)cc1,inactive
6,Cc1c(C)c(C)c(C=O)c(C)c1C,inactive
7,CCCCCC(C)O (configuration not stated),inactive
8,c1ccc2ncccc2c1,inactive
9,CCSCC,inactive
10,CC(C)CCN,inactive
11,CC1(C)CC(=O)CC(=O)C1,inactive
12,CC(=O)OC1(C)CCC23CC1C(C)(C)C2CCC3C (configuration not stated),active
13,CC(C)=C1CCC(C)CC1=O (configuration not stated),inactive
14,COc1nccnc1C(C)C,inactive
15,CNc1ccccc1C(=O)OC,inactive
16,CSSCc1ccco1,inactive
17,Cc1ccc(OC(=O)C(C)C)cc1,inactive
18,O=C(O)CCCCCCCCC(=O)O,inactive
19,COc1cnccn1,inactive
20,COc1ccccc1,inactive
21,OCCCCCCCCCO,inactive
22,C=C(C)C1CC=C(C)CC1 (configuration not stated),inactive
23,COc1nccnc1C,inactive
24,CC(CC=O)CCCC(C)(C)O (configuration not stated),inactive
